The source of these data is ChEMBL document CHEMBL1144486, “Synthesis, biological activity and molecular modelling of new trisubstituted 8-azaadenines with high affinity for A1 adenosine receptors” (Eur J Med Chem, 2007).

The target of one test is T1, Adenosine receptor A1 (Bos taurus, UniProt P28190).
T1 sequence (P28190 whole entry): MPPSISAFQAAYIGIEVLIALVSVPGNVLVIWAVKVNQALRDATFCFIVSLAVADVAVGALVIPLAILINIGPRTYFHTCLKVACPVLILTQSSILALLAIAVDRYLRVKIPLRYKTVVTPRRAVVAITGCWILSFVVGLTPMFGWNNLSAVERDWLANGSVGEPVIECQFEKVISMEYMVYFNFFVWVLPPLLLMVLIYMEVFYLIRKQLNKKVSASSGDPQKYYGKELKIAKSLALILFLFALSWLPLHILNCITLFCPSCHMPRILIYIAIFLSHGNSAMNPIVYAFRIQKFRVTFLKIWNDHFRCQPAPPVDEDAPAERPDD
As to the kind of experiment: Displacement of [3H]DPCPX from bovine cerebral cortex adenosine A1 receptor. In kind it is tissue-based. In outline: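 Nonspecific binding defined with CPA. Reaction stopped by dilution with ice-cold 50 mM Tris-HCl, then GF/C filtration and three washes. Bound radioactivity counted by liquid scintillation. Each test repeated until at least three consistent results were obtained and averaged for Ki.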

Test [1] addresses Adenosine receptor A2a (Homo sapiens) (UniProt P29274). Description: Displacement of [3H]ZM-241385 from human recombinant adenosine A2A receptor expressed in CHO cells at 1 uM. It counts as cell-based. The procedure, abridged:
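Membranes from CHO cells expressing recombinant human A2A receptor incubated 120 min at 25 °C with 4 nM [3H]ZM241385 and a single compound concentration, in duplicate, in Tris-HCl buffer. Nonspecific binding defined with NECA. Percent inhibition of specific binding recorded.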

Test [2] addresses T2, Adenosine receptor A3 (Homo sapiens) (UniProt P0DMS8).
T2 sequence (whole entry): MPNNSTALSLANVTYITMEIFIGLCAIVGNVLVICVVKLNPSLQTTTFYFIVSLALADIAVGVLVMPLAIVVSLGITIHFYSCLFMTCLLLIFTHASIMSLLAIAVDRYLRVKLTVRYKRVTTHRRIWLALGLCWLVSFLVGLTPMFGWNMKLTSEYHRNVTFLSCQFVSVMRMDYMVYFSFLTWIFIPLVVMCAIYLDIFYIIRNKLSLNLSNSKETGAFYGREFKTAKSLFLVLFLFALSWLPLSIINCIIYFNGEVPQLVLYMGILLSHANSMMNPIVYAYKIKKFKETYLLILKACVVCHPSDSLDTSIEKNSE
Description: Displacement of [3H]NECA from human recombinant adenosine A3 receptor expressed in CHO cells at 1 uM. It counts as cell-based. In outline: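 Membranes from CHO cells expressing recombinant human A3 receptor incubated 120 min at 25 °C with 6 nM [3H]NECA and a single compound concentration, in duplicate, in Tris-HCl buffer. Nonspecific binding defined with R-PIA. Percent inhibition of specific binding recorded.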

Adenosine receptor A2a (Homo sapiens), sequence (P29274 whole entry): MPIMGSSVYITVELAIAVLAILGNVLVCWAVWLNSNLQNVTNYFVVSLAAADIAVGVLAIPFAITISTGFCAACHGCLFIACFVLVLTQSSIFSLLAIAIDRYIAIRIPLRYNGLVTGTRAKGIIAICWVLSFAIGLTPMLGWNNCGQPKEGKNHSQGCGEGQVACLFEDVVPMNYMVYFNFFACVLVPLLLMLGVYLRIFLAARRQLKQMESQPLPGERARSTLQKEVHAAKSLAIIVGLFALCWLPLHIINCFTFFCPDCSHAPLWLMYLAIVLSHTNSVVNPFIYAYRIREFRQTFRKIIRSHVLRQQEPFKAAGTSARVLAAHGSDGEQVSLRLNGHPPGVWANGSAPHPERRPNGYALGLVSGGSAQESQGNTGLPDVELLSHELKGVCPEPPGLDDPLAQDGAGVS

At Adenosine receptor A1, `CCCNc1nc(-c2ccccc2)nc2c1nnn2Cc1ccccc1Cl` had a Ki of 101 nM. The inhibition in test [1] and in test [2] was < 50% each time.
`FC(F)(F)c1ccccc1Cn1nnc2c(NC3CCCC3)nc(-c3ccccc3)nc21`: on Adenosine receptor A1, affinity was put at a Ki of 0.6 nM. In addition, the inhibition in test [1] and in test [2] was < 50% in each case.
For `FC(F)(F)c1ccccc1Cn1nnc2c(NC3CCCCC3)nc(-c3ccccc3)nc21`, the inhibition constant (Ki) at Adenosine receptor A1 came out at 6.8 nM. For the same molecule, the inhibition in test [1] and in test [2] was < 50% in each case.
For `CNc1nc(-c2ccccc2)nc2c1nnn2Cc1ccccc1Cl`, the Ki at Adenosine receptor A1 turned out to be 191 nM. Also, the inhibition in test [1] and in test [2] was < 50% each time.
Turning to `CC(O)CNc1nc(-c2ccccc2)nc2c1nnn2Cc1ccccc1F` (stereo not given), on Adenosine receptor A1, the Ki is 4.8 nM. For the same molecule, the inhibition in test [1] and in test [2] was < 50% throughout.
Turning to `CCCCNc1nc(-c2ccccc2)nc2c1nnn2Cc1ccccc1F`, the Ki on Adenosine receptor A1 stood at 4.3 nM. Moreover, the inhibition in test [1] and in test [2] was < 50% each time.
For the molecule `CCNc1nc(-c2ccccc2)nc2c1nnn2Cc1ccccc1`, the Ki on Adenosine receptor A1 was determined as 91 nM. In addition, the inhibition in test [1] and in test [2] was < 50% in each case.
At Adenosine receptor A1, `Clc1ccccc1Cn1nnc2c(NC3CCCCC3)nc(-c3ccccc3)nc21` displayed an inhibition constant Ki of 34 nM. In addition, the inhibition in test [1] and in test [2] was < 50% in each case.
As for `OCCCNc1nc(-c2ccccc2)nc2c1nnn2Cc1ccccc1F`, at Adenosine receptor A1, the inhibitory constant (Ki) was 3.7 nM. Besides, the inhibition in test [1] and in test [2] was < 50% each time.
`FC(F)(F)c1ccccc1Cn1nnc2c(NC3CC3)nc(-c3ccccc3)nc21` displayed an inhibitory constant (Ki) on Adenosine receptor A1 of 7.8 nM. Besides, the inhibition in test [1] and in test [2] was < 50% throughout.
`CNc1nc(-c2ccccc2)nc2c1nnn2Cc1ccccc1F`: the Ki on Adenosine receptor A1 came to 25 nM. Moreover, the inhibition in test [1] and in test [2] was < 50% in each case.
On to `OCCCNc1nc(-c2ccccc2)nc2c1nnn2Cc1ccccc1`, for which affinity at Adenosine receptor A1 was put at a Ki of 21.4 nM. Moreover, the inhibition in test [1] and in test [2] was < 50% in each case.
As to `CCNc1nc(-c2ccccc2)nc2c1nnn2Cc1ccccc1C(F)(F)F`, the inhibition in test [1] and in test [2] was < 50% in each case.
For `Clc1ccccc1Cn1nnc2c(NC3CCCC3)nc(-c3ccccc3)nc21`, the affinity on Adenosine receptor A1 corresponds to a Ki of 9 nM. For the same molecule, the inhibition in test [1] and in test [2] was < 50% each time.
In the case of `CCCCCCNc1nc(-c2ccccc2)nc2c1nnn2Cc1ccccc1Cl`, on Adenosine receptor A1, the Ki was determined as 31 nM. For the same molecule, the inhibition in test [1] and in test [2] was < 50% throughout.
At Adenosine receptor A1, `CNc1nc(-c2ccccc2)nc2c1nnn2Cc1ccccc1` displayed a Ki of 353 nM. The inhibition in test [1] and in test [2] was < 50% each time.
At Adenosine receptor A1, `CCCCCCNc1nc(-c2ccccc2)nc2c1nnn2Cc1ccccc1` returned an inhibitory constant (Ki) of 13.2 nM. The inhibition in test [1] and in test [2] was < 50% each time.
In the case of `c1ccc(Cn2nnc3c(NC4CCCC4)nc(-c4ccccc4)nc32)cc1`, on Adenosine receptor A1, the affinity corresponds to a Ki of 11 nM. The inhibition in test [1] and in test [2] was < 50% throughout.
In the case of `Clc1ccccc1Cn1nnc2c(NC3CC3)nc(-c3ccccc3)nc21`, the Ki at Adenosine receptor A1 worked out at 11 nM. Further, the inhibition in test [1] and in test [2] was < 50% each time.
The molecule `Fc1ccccc1Cn1nnc2c(NC3CCCCC3)nc(-c3ccccc3)nc21` returned a Ki at Adenosine receptor A1 of 1.15 nM. In addition, the inhibition in test [1] and in test [2] was < 50% in each case.
At Adenosine receptor A1, `Clc1ccccc1Cn1nnc2c(NC3CCC3)nc(-c3ccccc3)nc21` showed an inhibition constant Ki of 24 nM. Also, the inhibition in test [1] and in test [2] was < 50% throughout.
With `CCCCCCNc1nc(-c2ccccc2)nc2c1nnn2Cc1ccccc1F`, on Adenosine receptor A1, the Ki was determined as 25 nM. The inhibition in test [1] and in test [2] was < 50% each time.
On to `CCCCNc1nc(-c2ccccc2)nc2c1nnn2Cc1ccccc1`, for which the affinity on Adenosine receptor A1 corresponds to a Ki of 11 nM. In addition, the inhibition in test [1] and in test [2] was < 50% each time.
Molecule `OCCNc1nc(-c2ccccc2)nc2c1nnn2Cc1ccccc1Cl` yielded an inhibitory constant (Ki) at Adenosine receptor A1 of 116 nM. For the same molecule, the inhibition in test [1] and in test [2] was < 50% in each case.
Regarding `OCCCNc1nc(-c2ccccc2)nc2c1nnn2Cc1ccccc1C(F)(F)F`, the Ki on Adenosine receptor A1 was determined as 147 nM. Further, the inhibition in test [1] and in test [2] was < 50% in each case.
`OCCCNc1nc(-c2ccccc2)nc2c1nnn2Cc1ccccc1Cl` came in with a Ki on Adenosine receptor A1 of 33 nM. For the same molecule, the inhibition in test [1] and in test [2] was < 50% throughout.
On to `CCCNc1nc(-c2ccccc2)nc2c1nnn2Cc1ccccc1C(F)(F)F`, for which the inhibition in test [1] and in test [2] was < 50% throughout.
Regarding `CCCCNc1nc(-c2ccccc2)nc2c1nnn2Cc1ccccc1Cl`, the inhibition constant (Ki) on Adenosine receptor A1 amounted to 79 nM. For the same molecule, the inhibition in test [1] and in test [2] was < 50% in each case.
As to `CCCCCCNc1nc(-c2ccccc2)nc2c1nnn2Cc1ccccc1C(F)(F)F`, the inhibition in test [1] and in test [2] was < 50% throughout.
As for `OCCNc1nc(-c2ccccc2)nc2c1nnn2Cc1ccccc1C(F)(F)F`, the inhibition in test [1] and in test [2] was < 50% throughout.
Consider `Fc1ccccc1Cn1nnc2c(NC3CC3)nc(-c3ccccc3)nc21`, for which the Ki on Adenosine receptor A1 is 15 nM. Also, the inhibition in test [1] and in test [2] was < 50% in each case.
`CC(O)CNc1nc(-c2ccccc2)nc2c1nnn2Cc1ccccc1` (stereo not given) returned a Ki at Adenosine receptor A1 of 7.5 nM. In addition, the inhibition in test [1] and in test [2] was < 50% each time.
In turn, `CCCNc1nc(-c2ccccc2)nc2c1nnn2Cc1ccccc1` displayed a Ki at Adenosine receptor A1 of 37 nM. In addition, the inhibition in test [1] and in test [2] was < 50% in each case.
On to `CCCCNc1nc(-c2ccccc2)nc2c1nnn2Cc1ccccc1C(F)(F)F`, for which the Ki on Adenosine receptor A1 stood at 6.5 nM. The inhibition in test [1] and in test [2] was < 50% throughout.
`CCNc1nc(-c2ccccc2)nc2c1nnn2Cc1ccccc1F` came in with a Ki at Adenosine receptor A1 of 11 nM. Further, the inhibition in test [1] and in test [2] was < 50% in each case.
Take `CCCNc1nc(-c2ccccc2)nc2c1nnn2Cc1ccccc1F`: the inhibitory constant (Ki) at Adenosine receptor A1 worked out at 3.2 nM. Besides, the inhibition in test [1] and in test [2] was < 50% throughout.
Molecule `OCCNc1nc(-c2ccccc2)nc2c1nnn2Cc1ccccc1` yielded a Ki on Adenosine receptor A1 of 38 nM. Moreover, the inhibition in test [1] and in test [2] was < 50% in each case.
As for `c1ccc(Cn2nnc3c(NC4CCC4)nc(-c4ccccc4)nc32)cc1`, at Adenosine receptor A1, the affinity corresponds to a Ki of 5 nM. Moreover, the inhibition in test [1] and in test [2] was < 50% throughout.
`OCCNc1nc(-c2ccccc2)nc2c1nnn2Cc1ccccc1F`: the inhibition constant Ki on Adenosine receptor A1 is 54 nM. Further, the inhibition in test [1] and in test [2] was < 50% throughout.
`CC(O)CNc1nc(-c2ccccc2)nc2c1nnn2Cc1ccccc1Cl` (stereo not given) registered an inhibition constant Ki on Adenosine receptor A1 of 32 nM. For the same molecule, the inhibition in test [1] and in test [2] was < 50% each time.
As to `CNc1nc(-c2ccccc2)nc2c1nnn2Cc1ccccc1C(F)(F)F`, the inhibition constant Ki at Adenosine receptor A1 is 14.9 nM. Also, the inhibition in test [1] and in test [2] was < 50% in each case.
`c1ccc(Cn2nnc3c(NC4CC4)nc(-c4ccccc4)nc32)cc1` gave a Ki at Adenosine receptor A1 of 11.3 nM. The inhibition in test [1] and in test [2] was < 50% each time.
For the molecule `CCNc1nc(-c2ccccc2)nc2c1nnn2Cc1ccccc1Cl`, at Adenosine receptor A1, affinity was put at a Ki of 463 nM. Moreover, the inhibition in test [1] and in test [2] was < 50% each time.
As for `Fc1ccccc1Cn1nnc2c(NC3CCCC3)nc(-c3ccccc3)nc21`, affinity at Adenosine receptor A1 was put at a Ki of 6.7 nM. Also, the inhibition in test [1] and in test [2] was < 50% throughout.
Take `CC(O)CNc1nc(-c2ccccc2)nc2c1nnn2Cc1ccccc1C(F)(F)F` (stereo not given): the inhibition in test [1] and in test [2] was < 50% throughout.
